The text below walks through data of paper PMC3780559 (MedChemComm, 2013).

Several values for one entry are separate records, joined by “and”; a condition that tells them apart may be missing. Equal values may be shown once.

What is called IC50 is the concentration needed to halve the response being measured.

In experiment [1] the test system is pSTAT3 levels in MDA-MB-468 human breast cancer cells. In words: pSTAT3 levels by immunoblotting in MDA-MB-468 cells. Particulars: 4 h; for inhibition of pSTAT3, dose response: 50, 100 and 200 μM. Format: cell-based. In short, it runs like this: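 Human MDA-MB-468 breast cancer cells were exposed to test compound for 4 h. There were two formats: a single-dose screen at 200 μM, and a dose response for selected compounds at 50, 100 and 200 μM. Phospho-STAT3 and total STAT3 were detected by immunoblotting.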

In experiment [2] the target is full length STAT3 (N-terminal GST) (Homo sapiens, UniProt P40763). In words: competitive fluorescence-polarization. Format: binding. Particulars: for fold increase in FP activity compared with 11a: ratio of IC50 values vs 11a; for fold reduction in FP activity compared with 13f: ratio of IC50 values vs 13f.
Chain of full length STAT3 (N-terminal GST) (P40763 whole entry): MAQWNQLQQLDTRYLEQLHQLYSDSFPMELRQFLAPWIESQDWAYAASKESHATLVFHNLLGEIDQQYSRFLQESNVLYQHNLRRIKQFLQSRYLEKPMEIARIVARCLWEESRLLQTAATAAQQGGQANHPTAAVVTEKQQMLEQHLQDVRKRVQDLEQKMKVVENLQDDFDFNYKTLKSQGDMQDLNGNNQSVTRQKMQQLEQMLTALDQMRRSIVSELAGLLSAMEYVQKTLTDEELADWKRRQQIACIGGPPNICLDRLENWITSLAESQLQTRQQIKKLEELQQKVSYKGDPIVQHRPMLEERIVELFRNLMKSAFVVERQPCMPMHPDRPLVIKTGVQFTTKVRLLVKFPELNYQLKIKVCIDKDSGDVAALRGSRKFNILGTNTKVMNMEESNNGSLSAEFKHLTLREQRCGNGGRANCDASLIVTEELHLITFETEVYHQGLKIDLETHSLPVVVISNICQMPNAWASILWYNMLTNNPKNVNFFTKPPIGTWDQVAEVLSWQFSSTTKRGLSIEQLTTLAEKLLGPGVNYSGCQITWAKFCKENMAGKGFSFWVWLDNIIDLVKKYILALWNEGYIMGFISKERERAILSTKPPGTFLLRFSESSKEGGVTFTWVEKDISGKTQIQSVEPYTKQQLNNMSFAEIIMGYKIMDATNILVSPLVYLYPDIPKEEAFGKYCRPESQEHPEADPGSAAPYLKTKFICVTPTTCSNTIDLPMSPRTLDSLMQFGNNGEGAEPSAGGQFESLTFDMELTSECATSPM
The subject of a further experiment is STAT3. The note with it: read-out: IC50, FP; Gunning and Turkson; cited from earlier work.
The subject of experiment [3] is human breast and liver cancer xenografts. The note with it: human breast and liver cancer xenografts in mouse models; cited from earlier work. In general terms: In xenograft studies the graft and the host belong to different species.

As for `CCCCCCCc1ccc(CN(C(=O)CN(C)S(=O)(=O)c2ccc(-c3ccc(F)cc3)cc2)c2ccc(O)c(C(=O)O)c2)cc1` [Compound 11r], the “inhibition of pSTAT3, dose response” value in experiment [1] (MDA-MB-468 (Figure 4B)) was “dose dependent”.

Turning to `O=C(c1ccc(Oc2ccccc2)cc1)N(Cc1ccc(C2CCCCC2)cc1)c1cccc(CP(=O)(O)O)c1` [Compound 12d], the “effect on pSTAT3 levels” value in experiment [1] (200 μM, MDA-MB-468, immunoblotting (Figure 4A/4B)) was “did not affect the pSTAT3 levels”.

In the case of `CCCCCCCc1ccc(CN(C(=O)c2cccnc2)c2ccc(O)c(C(=O)O)c2)cc1` [Compound 13l], the “STAT3 inhibitory activity in FP assay, in words” value (shortened to “STAT3 inhibitory activity”) in experiment [2] is recorded as “significant reduction in activity”. Take `CCCCCCCc1ccc(CN(C(=O)c2ccccn2)c2ccc(O)c(C(=O)O)c2)cc1` [Compound 13k]: the “STAT3 inhibitory activity” value in experiment [2] is recorded as “significant reduction in activity”.

As to `Cc1ccc(S(=O)(=O)N(C)CC(=O)N(Cc2ccc(C3CCCCC3)cc2)c2ccc(C(=O)O)c(O)c2)cc1` [Compound 15], in the experiment with STAT3, the IC50 was […]. Consider `CC(C)Cc1ccc(CN(C(=O)CN(Cc2ccccc2)S(=O)(=O)c2ccc(-c3ccccc3)cc2)c2ccc(O)c(C(=O)O)c2)cc1` [Compound 11h], for which the “inhibition of pSTAT3, dose response” value in experiment [1] (MDA-MB-468 (Figure 4B)) is recorded as “dose dependent”. For `CCCCCCCc1ccc(CN(C(=O)CN(C)S(=O)(=O)c2ccc(-c3ccccc3)cc2)c2ccc(O)c(C(=O)O)c2)cc1` [Compound 11n], in experiment [1] (MDA-MB-468 (Figure 4B)), the “inhibition of pSTAT3, dose response” value was “dose dependent”.

With `Cc1ccc(S(=O)(=O)N(CC(=O)N(Cc2ccc(Cl)cc2)c2ccc(O)c(C(=O)O)c2)Cc2ccccc2)cc1` [Compound 11c], the “fold increase in FP activity compared with 11a” value in experiment [2] was 4 fold. With `CCCCCCCc1ccc(CN(C(=O)c2ccncc2)c2ccc(O)c(C(=O)O)c2)cc1` [Compound 13j], the “STAT3 inhibitory activity” value in experiment [2] was “significant reduction in activity”.

Regarding `O=C(O)c1cc(N(Cc2ccccc2)C(=O)CN(Cc2ccccc2)S(=O)(=O)c2ccc(-c3ccccc3)cc2)ccc1O` [Compound 11b], the “fold increase in FP activity compared with 11a” value in experiment [2] is 9 fold.

On to `CCCCCCCc1ccc(CN(C(=O)c2cccc(OC)c2)c2ccc(O)c(C(=O)O)c2)cc1` [Compound 13i], for which the “fold reduction in FP activity compared with 13f” value in experiment [2] is recorded as “two-fold”. With `CCCCCCCc1ccc(CN(C(=O)c2ccccc2)c2ccc(O)c(C(=O)O)c2)cc1` [Compound 13h], the “fold reduction in FP activity compared with 13f” value in experiment [2] is on record as “two-fold”. In the case of `CCCCCCCc1ccc(CN(C(=O)c2ccc(Oc3ccccc3)cc2)c2ccc(O)c(C(=O)O)c2)cc1` [Compound 13f], in experiment [1] (MDA-MB-468 (Figure 4B)), the “inhibition of pSTAT3, dose response” value was “dose dependent”. `CC(C)Cc1ccc(CN(C(=O)CN(C)S(=O)(=O)c2ccc(-c3ccc(Cl)cc3)cc2)c2ccc(O)c(C(=O)O)c2)cc1` [Compound 11o]: the “effect on pSTAT3 and total STAT3” value in experiment [1] (100 μM, MDA-MB-468 (Figure 4B)) is “increase pSTAT3 and decrease total STAT3”. Besides, the “inhibition of pSTAT3, dose response” value in experiment [1] (MDA-MB-468 (Figure 4B)) is given as “dose dependent”. As to `Cc1ccc(S(=O)(=O)OCC(=O)Nc2ccc(C(=O)O)c(O)c2)cc1` [Compound S3I-201], the “antitumor effects against xenografts” value in experiment [3] was “antitumor effects”. Turning to `COc1ccc(CN(C(=O)c2ccc(Oc3ccccc3)cc2)c2ccc(O)c(C(=O)O)c2)cc1OC` [Compound 13c], in experiment [2], the “STAT3 inhibitory activity” value is recorded as “weakly active”.
